# Bioassay records as filed in PubChem.
# UPR CHOP act: activators of apoptotic CHOP UPR arm, primary screen, cell-based, CHO-CHOP luciferase reporter, luminescence, uHTS; AID 449763, 2010; activation, % at 10 µM; hit rate 0.34% among 330,000; UPR activation; percent of tunicamycin response over DMSO baseline;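 active = at 10 µM dose, activation of 40% or more, normalized to positive control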;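 note: 100% = tunicamycin at 10 µg/mL and 0% = DMSO alone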
#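 Material: CHO-CHOP cells, stable luciferase reporter of PERK-eIF2a-CHOP signalling; quantity: 500 reporter cells seeded per well; buffer or medium: F12 medium containing 10% fetal bovine serum; compound: one dose, 10 µM in 0.5% DMSO; incubation: 6 h compound treatment, 37 °C; measured by: Steady-Glo luciferase luminescence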
# UBC13 inh: UBC13 polyubiquitin chain formation inhibitors, primary screen, biochemical, TR-FRET, uHTS; hit rate 0.47% among 330,000; inhibition, % at 20 µM; AID 485273, 2010; in the data active = inhibition above about 45%, passing the limit was not always enough
# Mdm2 MdmX PPI: inhibitors of human Mdm2-MdmX association, primary screen, cell-based, luminescence, split luciferase, SaOS-2, uHTS. Protein Mdm4 (Homo sapiens) + E3 ubiquitin-protein ligase Mdm2 (Homo sapiens), …. SaOS-2 split-luciferase Mdm2/MdmX complementation. inhibition, % at 8 µM. hit rate 3% among 330,000;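 active = inhibition of at least 50% at 8 µM in the primary screen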
# Apaf-1 inh: inhibitors of human Apaf-1 apoptosome, primary screen, biochemical, DEVD-Rh110 fluorescence, uHTS; inhibition, % at 20 µM; hit rate 0.71% among 330,000; reconstituted apoptosome caspase-3 activity; Apoptotic protease-activating factor 1 (Homo sapiens), O14727; active = inhibition of at least 40% at 20 µM;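 note: plate controls were DMSO wells for no effect and DEVD-CHO caspase inhibitor wells for full effect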
#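 System: reconstituted apoptosome with Apaf-1, cytochrome c, caspase-9, procaspase-3, dATP; Signal: Rh110 fluorescence intensity; Schedule: 30 min compound preincubation, 50 min activation, room temperature; Reagent: cytochrome c trigger plus (Z-DEVD)2-Rh110 caspase-3 substrate.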
# UPR XBP1 act: activators of adaptive XBP1 UPR arm, primary screen, cell-based, CHO-XBP1 luciferase reporter, luminescence, uHTS; IRE1-XBP1 UPR activation; percent of tunicamycin response, DMSO as zero; activation, % at 20 µM; hit rate 0.33% among 330,000;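 active = versus positive control, 20 µM dose yields 30% or more activation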;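 note: 100% = tunicamycin at 10 µg/mL and 0% = DMSO only wells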
#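 Material – CHO cell line with stable XBP1 luciferase reporter · Buffer or medium – F12 plus 10% FBS · Compound – single point, 20 µM final compound, 1% DMSO · Schedule – 16-18 h cell attachment at 37 °C, then 6 h compound exposure · Signal – Steady-Glo luminescence read · Benchmarks – high control tunicamycin 10 µg/mL final, low control DMSO vehicle only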
# Mdm2 MdmX conf: Mdm2-MdmX complex disruptors, retested hits, confirmation, luminescence, single concentration | hit rate 55% among 10,000 | inhibition, % at 8 µM | shares compounds with Mdm2 MdmX PPI | AID 489028, 2010 | Mdm2-MdmX binding, luminescent assay; in the data active = inhibition above about 40%
# FLuc counter: full-length luciferase signal inhibition, confirmation, counter-screen for Mdm2/MdmX interaction inhibitor project, cell-based, single concentration, SaOS-2; shares compounds with Mdm2 MdmX PPI; AID 504607, 2011; SaOS-2 full-length luciferase counterscreen, luminescence; inhibition, % at 8 µM; hit rate 77% among 6,200;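 active = mean inhibition at 8 µM reaching about 37%, which flags the compound as non-specific, limit read from the data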;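 note: p53-null SaOS-2 cells with luciferase driven by a doxycycline-inducible promoter; compound on cells about two nights before reading with doxycycline added after day one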
# * marks the source's active call; other numbers are inactive results; nt = no result given. Compounds with a hit are over-represented: about 4.1% of the library has one in this group of screens.
SMILES,UPR CHOP act,UBC13 inh,Mdm2 MdmX PPI,Apaf-1 inh,UPR XBP1 act,Mdm2 MdmX conf,FLuc counter
CCN(CC)CCCN(C(=O)c1ccc(Br)cc1)c1nc(-c2ccc(OC)cc2)cs1,3,26,49,27,0,nt,nt
COc1ccc(-n2cnc3ccccc32)cc1,1,1,47,-1,3,nt,nt
Cc1ccc(-c2nnc(N(C)C(=O)c3ccccn3)s2)cn1,2,-5,-20,0,2,nt,nt
CCS(=O)(=O)Nc1ccc(C2=NN(C(=O)c3ccco3)C(c3ccco3)C2)cc1 (configuration not stated),1,-16,53*,4,-1,74*,56*
O=C(Nc1cccc(Cl)c1)c1cccc(Oc2ccc([N+](=O)[O-])cc2Cl)c1,-2,-8,61*,4,-2,11,nt
OC(CNCC(c1ccc(Cl)cc1Cl)c1c[nH]c2ccccc12)c1ccccc1 (configuration not stated),9,31,97*,6,5,80*,46*
CCN1C(=O)c2ccccc2Sc2ccc(C(=O)NCCCN3CCCCC3)cc21,2,13,51*,5,-5,10,nt
Cn1c2ccccc2c2c(C(=O)N3CCN(c4ccccc4)CC3)cn(C3CCCC3)c(=O)c21,-3,1,9,15,-1,nt,nt
CCCCCCNC(=O)CCCCCNS(=O)(=O)c1ccc(OC)cc1,1,1,3,5,-1,nt,nt
COCCn1c(=NC(=O)CN2C(=O)CCC2=O)sc2cc(S(N)(=O)=O)ccc21,1,9,42,-11,1,nt,nt
Nc1nc(Nc2ccccc2)nc(NCc2ccccc2)c1[N+](=O)[O-],0,3,19,26,5,nt,nt
CCCCN(CC)CCCNC(=O)c1cc2c(=O)[nH]c3ccccc3c2s1,0,30,24,5,-1,nt,nt
O=C(CN(Cc1ccc(Br)cc1)S(=O)(=O)c1ccccc1)NCc1cccnc1,0,-7,-9,11,-3,nt,nt
CC1CCCC(NCC(O)COC(c2ccc(F)cc2)c2ccc(F)cc2)C1C (configuration not stated),1,15,98*,11,16,78*,49*
CCc1c(C2(O)CCCCC2)[nH]c2ccc(C(F)(F)F)cc12,-2,22,82*,27,1,37,nt
O=[N+]([O-])c1nn(-c2ccc3c(c2)OCCO3)n(O)c1=Nc1ccccc1,-7,-13,91*,-1,-3,95*,53*
Cc1ccc(NC(=O)c2ccccc2)cc1,3,2,-64,1,3,nt,nt
Cc1ccccc1CN1CCN(C2CCC2)CC1CCO (configuration not stated),-1,5,20,-5,-2,nt,nt
COc1c(Br)cc([N+](=O)[O-])c(OC)c1C(=O)NC(=O)Nc1cc(Cl)cc(Cl)c1,8,-1,85*,16,15,79*,85*
COc1ccc(CCN=C(N)C(C)c2ccccc2)cc1OC (configuration not stated),0,6,15,-10,-2,nt,nt
Cc1ccc(NC(=S)NNc2ncc(C(F)(F)F)cc2Cl)c(C)c1,-2,-18,7,14,-2,nt,nt
Nc1nonc1-n1nnc(C(=O)N/N=C/c2cccc(F)c2)c1-c1ccc2c(c1)OCO2,0,0,-8,7,-1,nt,nt
CC(=O)c1c(C)[nH]c(C(=O)NC2CCSc3ccccc32)c1C (configuration not stated),0,2,56*,10,-6,33,nt
Cc1ccc(S(=O)(=O)NCc2ccncc2)cc1,1,-1,4,-2,-3,nt,nt
C=CCN1C(=O)C(O)(CC(=O)c2ccco2)c2cc(Br)ccc21 (configuration not stated),-2,8,59*,7,-2,35,nt
SMILES,UPR CHOP act,UBC13 inh,Mdm2 MdmX PPI,Apaf-1 inh,UPR XBP1 act,Mdm2 MdmX conf,FLuc counter
O=C1c2oc3ccc(Cl)cc3c(=O)c2C(c2ccccn2)N1CCCN1CCOCC1 (configuration not stated),2,1,1,-3,-2,nt,nt
CCN1C(=O)[C@H]2[C@@H](c3ccc(-c4ccc(Cl)c(Cl)c4)cc3)N3CCCC[C@@]3(C(=O)OC)[C@H]2C1=O,0,-8,66*,31,-1,24,nt
COc1ccc(NC(=O)Nc2nc3ccccc3s2)cc1,2,15,-78,1,3,nt,nt
CC[C@@H]1CC=C[C@H]2[C@H]1C(=O)N(Cc1ccccc1)[C@H]2c1ccoc1,19,-6,69*,13,-2,9,nt
Cc1ccc(C(C#N)c2ccc3c(C(F)(F)F)cc(C(F)(F)F)nc3n2)cc1 (configuration not stated),12,-91,58*,-3,5,-1,nt
CCCCN(CC)CCCNC(=O)c1ccc(CS(=O)(=O)c2ccccc2C)o1,-2,-4,-20,2,-3,nt,nt
Cc1conc1NC(c1cccs1)c1ccc2cccnc2c1O (configuration not stated),4,-15,63*,-3,1,50*,32
CCOC(=O)CC[C@H](NC(=O)Cn1cnc(C(=O)Nc2ccc(C)c(C)c2)n1)C(=O)OCC,2,nt,22,7,5,nt,nt
COc1cccc(N2CC(O)=C(c3nc4ccccc4s3)C2=N)c1,5,0,70*,11,3,57*,111*
CN(C)C=Nc1ncc2c([nH]c3ccccc32)c1C#N,1,-5,72*,-1,1,82*,23
COc1ccc(C(=O)/C=C/c2ccc(OC)c(Cn3nnc4ccccc43)c2)cc1,3,7,62*,15,-5,43*,68*
CC(=O)C[C@H](O)CC(=O)[C@@H]1OC(=O)CCCCCCc2ccccc21,0,6,-6,9,-2,nt,nt
O=[N+]([O-])c1ccc(S(=O)(=O)c2ccccc2)nc1,-11,-10,95*,8,-8,97*,50*
